Key:
[1] = target: T1, 5-hydroxytryptamine receptor 1A (Rattus norvegicus, UniProt P19327); assay: Displacement of [3H]8-OH-DPAT from 5HT1A receptor in rat hippocampal membrane; type: cell membranes, Hippocampus
T1 sequence (P19327 whole entry): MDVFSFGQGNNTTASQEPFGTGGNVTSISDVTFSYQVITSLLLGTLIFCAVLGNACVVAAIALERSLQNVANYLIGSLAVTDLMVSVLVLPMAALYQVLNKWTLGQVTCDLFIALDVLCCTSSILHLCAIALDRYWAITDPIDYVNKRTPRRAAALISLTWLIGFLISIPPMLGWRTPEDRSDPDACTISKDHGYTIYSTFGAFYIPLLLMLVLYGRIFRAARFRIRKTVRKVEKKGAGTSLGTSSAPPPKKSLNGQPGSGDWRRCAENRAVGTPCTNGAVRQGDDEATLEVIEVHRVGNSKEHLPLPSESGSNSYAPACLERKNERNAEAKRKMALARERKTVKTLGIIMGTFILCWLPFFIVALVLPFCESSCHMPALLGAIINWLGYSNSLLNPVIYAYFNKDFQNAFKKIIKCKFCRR
Method in brief: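 Native receptor in rat hippocampal membranes, labelled with [3H]-8-OH-DPAT (170 Ci/mmol) and displaced by the compounds, which were tested without further purification. Screening used two compound concentrations. Full binding curves used 7–9 concentrations, each run in triplicate, and Ki was derived from inhibition of binding.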

[2] = target: 5-hydroxytryptamine receptor 2A (Rattus norvegicus, UniProt P14842); assay: Displacement of [3H]ketanserin from 5HT2A receptor in rat cortical membrane; type: cell membranes
5-hydroxytryptamine receptor 2A, sequence (P14842 whole entry): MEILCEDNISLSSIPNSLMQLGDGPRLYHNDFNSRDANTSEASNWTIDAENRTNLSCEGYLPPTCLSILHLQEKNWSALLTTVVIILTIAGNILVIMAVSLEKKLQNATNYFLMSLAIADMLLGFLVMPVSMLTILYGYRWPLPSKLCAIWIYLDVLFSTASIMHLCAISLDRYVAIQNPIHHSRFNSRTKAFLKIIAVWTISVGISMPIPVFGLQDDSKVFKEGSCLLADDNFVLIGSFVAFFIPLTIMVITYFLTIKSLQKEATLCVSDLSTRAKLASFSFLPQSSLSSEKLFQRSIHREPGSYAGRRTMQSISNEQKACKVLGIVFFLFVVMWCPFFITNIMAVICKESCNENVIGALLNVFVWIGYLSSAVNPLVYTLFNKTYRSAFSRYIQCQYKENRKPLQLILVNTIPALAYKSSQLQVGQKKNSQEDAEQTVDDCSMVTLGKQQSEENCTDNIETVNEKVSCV

Row | SMILES | Ki [1] [nM] | Ki [2] [nM]
1 | COc1ccccc1N1CCN(CCNC(=O)[C@@H]2CCCN2C(=O)C23CC4CC(CC(C4)C2)C3)CC1 | 350 | 1920
2 | O=C1CCC(=O)N1CCN1CCN(c2cccc(Cl)c2)CC1 | 3670 | 2120
3 | O=C(N[C@H]1CC(=O)N(CCN2CCN(c3cccc(Cl)c3)CC2)C1=O)C1CCCCC1 | 3780 | 1410
4 | COc1ccccc1N1CCN(CCCCNC(=O)[C@@H]2CCCN2C(=O)C23CC4CC(CC(C4)C2)C3)CC1 | 3 | 503
5 | O=C(NCCCCN1CCN(c2cccc(Cl)c2)CC1)[C@@H]1CCCN1C(=O)c1ccccc1 | 78 | 128
6 | COc1ccccc1N1CCN(CCNC(=O)[C@@H]2CCC(=O)N2C(=O)C2CCCCC2)CC1 | 1000 | 14900
7 | COc1ccccc1N1CCN(CCN2C(=O)CCC2=O)CC1 | 2090 | 17600
8 | COc1ccccc1N1CCN(CCNC(=O)[C@@H]2CCCN2C(C)=O)CC1 | 6600 | 8600
9 | COc1ccccc1N1CCN(CCNC(=O)[C@@H]2CCC(=O)N2C(=O)c2ccccc2)CC1 | 1510 | 8710
10 | O=C1CC2(CCCCC2)C(=O)N1CCN1CCN(c2cccc(Cl)c2)CC1 | 4.3 | 15
11 | COc1ccccc1N1CCN(CCN2C(=O)CC(NC(C)=O)C2=O)CC1 (stereo not drawn) | 7590 | 5680
12 | COc1ccccc1N1CCN(CCCN2C(=O)C[C@H](NC(C)=O)C2=O)CC1 | 480 | 
13 | O=C1CC(C2CCCCC2)C(=O)N1CCN1CCN(c2cccc(Cl)c2)CC1 (stereo not drawn) | 227 | 137
14 | COc1ccccc1N1CCN(CCCNC(=O)[C@@H]2CCCN2C(C)=O)CC1 | 580 | 3140
15 | COc1ccccc1N1CCN(CCCCNC(=O)[C@@H]2CCCN2C(=O)C2CCCCC2)CC1 | 19 | 990
16 | COc1ccccc1N1CCN(CCN2C(=O)CC3(CCCCC3)C2=O)CC1 | 5.7 | 254
17 | COc1ccccc1N1CCN(CCCN2C(=O)C[C@H](NC(=O)CC3CC4CCC3C4)C2=O)CC1 (stereo partly drawn) | 40 | 
18 | O=C(N[C@H]1CC(=O)N(CCCCN2CCN(c3cccc(Cl)c3)CC2)C1=O)c1ccccc1 | 41 | 75
19 | O=C(NCCCCN1CCN(c2cccc(Cl)c2)CC1)[C@@H]1CCC(=O)N1C(=O)C1CCCCC1 | 111 | 163

Continued by falling Ki [1], values first:

Row | Ki [1] [nM] | Ki [2] [nM] | SMILES
20 | 10000 | 1740 | O=C(N[C@H]1CC(=O)N(CCN2CCN(c3cccc(Cl)c3)CC2)C1=O)c1ccccc1
21 | 8520 | 3260 | O=C(NCCN1CCN(c2cccc(Cl)c2)CC1)[C@@H]1CCC(=O)N1C(=O)C1CCCCC1
22 | 7440 | 7340 | COc1ccccc1N1CCN(CCN2C(=O)C[C@H](NC(=O)C3CCCCC3)C2=O)CC1
23 | 3550 | 2330 | COc1ccccc1N1CCN(CCNC(=O)[C@@H]2CCCN2C(=O)C2CCCCC2)CC1
24 | 2010 | 357 | O=C(NCCN1CCN(c2cccc(Cl)c2)CC1)[C@@H]1CCCN1C(=O)C1CCCC1
25 | 1950 | 1300 | O=C(NCCN1CCN(c2cccc(Cl)c2)CC1)[C@@H]1CCCN1C(=O)c1ccccc1
26 | 1730 | 800 | O=C(NCCCN1CCN(c2cccc(Cl)c2)CC1)[C@@H]1CCC(=O)N1C(=O)C1CCCCC1
27 | 579 | 4800 | COc1ccccc1N1CCN(CCN2C(=O)C[C@H](NC(=O)C34CC5CC(CC(C5)C3)C4)C2=O)CC1
28 | 497 | 12400 | COc1ccccc1N1CCN(CCN2C(=O)C[C@H](NC(=O)CC3CC4CCC3C4)C2=O)CC1 (stereo partly drawn)
29 | 390 |  | COc1ccccc1N1CCN(CCCNC(=O)[C@@H]2CCC(=O)N2C(=O)c2ccccc2)CC1
30 | 360 | 92 | O=C(N[C@H]1CC(=O)N(CCCN2CCN(c3cccc(Cl)c3)CC2)C1=O)C1CCCCC1
31 | 230 |  | COc1ccccc1N1CCN(CCCN2C(=O)C[C@H](NC(=O)C3CCCCC3)C2=O)CC1
32 | 69 |  | COc1ccccc1N1CCN(CCCCN2C(=O)C[C@H](NC(C)=O)C2=O)CC1
33 | 63 |  | COc1ccccc1N1CCN(CCCN2C(=O)C[C@H](NC(=O)C34CC5CC(CC(C5)C3)C4)C2=O)CC1
34 | 24 | 868 | COc1ccccc1N1CCN(CCN2C(=O)CC(C3CCCCC3)C2=O)CC1 (stereo not drawn)
35 | 17 |  | COc1ccccc1N1CCN(CCCCNC(=O)[C@@H]2CCC(=O)N2C(=O)C2CCCCC2)CC1

— ChEMBL document CHEMBL1153881, “The influence of an ethylene spacer on the 5-HT(1A) and 5-HT(2A) receptor affinity of arylpiperazine derivatives of amides with N-acylated amino acids and 3-differently substituted pyrrolidine-2,5-diones” (Eur J Med Chem, 2009)
